Screening data (PubChem)
Most compounds without a hit are left out; they make up all but 2.2% or so of the library.
PDI turbidity: PDI (human) enzyme inhibition; P07237; PDI insulin aggregation turbidity, A650, 90 min; inhibition, % at 10 µM; 0.052% of 350,000 active; AID 588391;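 active means mean inhibition across replicates of 30% or more, whatever share of single replicates reach that level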
ERp5 block: blocks human ERp5 reductase activity on insulin. inhibition, % at 9.99 µM. Q15084. 0.05% of 350,000 active. AID 651711. ERp5 insulin aggregation, absorbance 650 nm, 90 min;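 active means mean replicate inhibition above about 25%, with every replicate also reaching it, limit read from the data, passing the limit was not always enough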
Target sequence (Q15084 whole entry, looked up): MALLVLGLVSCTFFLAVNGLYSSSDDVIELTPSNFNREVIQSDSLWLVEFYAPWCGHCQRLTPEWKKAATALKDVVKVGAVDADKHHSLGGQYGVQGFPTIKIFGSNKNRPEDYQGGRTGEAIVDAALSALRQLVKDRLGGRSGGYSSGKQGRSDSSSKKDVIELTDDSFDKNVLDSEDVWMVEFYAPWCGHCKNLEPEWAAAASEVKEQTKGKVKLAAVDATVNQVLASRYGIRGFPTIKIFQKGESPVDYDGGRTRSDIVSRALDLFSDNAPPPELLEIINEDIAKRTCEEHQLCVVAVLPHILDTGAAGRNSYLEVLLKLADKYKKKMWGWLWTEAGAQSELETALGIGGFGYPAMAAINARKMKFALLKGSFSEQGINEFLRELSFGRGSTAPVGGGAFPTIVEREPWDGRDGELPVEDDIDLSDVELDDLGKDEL
FN deposition inh: fibronectin deposition inhibition; AH1F fibroblasts, Alexa488-fibronectin deposition fluorescence, overnight; inhibition, % at 12.6 µM; 0.086% of 350,000 active; AID 743247;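 active means mean inhibition across replicates of 30% or more, regardless of how many single replicates reach that level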;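 further: positive control wells lacked labelled fibronectin entirely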
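Material – AH1F fibroblast monolayer, labelled fibronectin deposition · Reagent – labelled fibronectin 24 nM · Timing – 1 h adhesion, overnight exposure · Measured by – fluorescence at 485 nm excitation, 525 nm emission · Read-out – inhibition of fibronectin deposition signal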
rRNA inh HTS: selective bacterial rRNA inhibition in E. coli; 1.6% of 350,000 active; GFP signal change (wild-type ribosome), % (concentration not given with the values); E. coli WT GFP vs humanized-ribosome RFP mutants, fluorescence, 24 h; hits give low values; DMSO median 0, no signal -100;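 active means significant combined selectivity score with lowered wild-type GFP, culture density cut under 30%, mutant RFP and density less affected; inactive means any of these conditions unmet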
Env fusion inh: blocks HIV Env-driven cell-cell fusion | HeLa-JRFL Env/CEM21 cell fusion, luciferase | inhibition, % at 12.3 µM | 1.1% of 360,000 active | AID 651610;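 active means mean replicate inhibition score of at least 50 and every replicate individually at or above 50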;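 further: 0% = plate neutral controls and 100% = maraviroc near 300 nM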
PvdQ acylase: blocks Pseudomonas aeruginosa PvdQ acylase activity; purified PvdQ acylase, fluorescence plate reader; inhibition, % at 10 µM; 0.063% of 340,000 active; in the data active means inhibition above about 30%, passing the limit was not always enough;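 further: 0% = vehicle neutral wells and 100% = reference inhibitor wells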
* = called active by the depositor; [ ] = dose if it differs, or a comment.

CC(C)NC(=O)N(C)C[C@H]1Oc2c(NC(=O)Nc3ccc(C(F)(F)F)cc3)cccc2C(=O)N([C@@H](C)CO)C[C@H]1C was read as ERp5 block -0.1, rRNA inh HTS -0.7 and Env fusion inh 56.3*[16.7 µM].
`CCCCN1CC(N2CCN(Cc3ccccc3)CC2)CS1(=O)=O` (configuration not stated) gave ERp5 block -3.2, rRNA inh HTS -31.9* and Env fusion inh -69.7.
Screening [N-]=[N+]=Nc1ccccc1C[C@@]1(C(=O)NCc2ccccc2)N=C(c2ccc(OCCCO)cc2)O[C@@H]1c1ccccc1N=[N+]=[N-] returned ERp5 block -2.7 and Env fusion inh 59.5*[16.7 µM].
For CCCOc1ccc2ccccc2c1/C=N/n1cnnc1 the results were PDI turbidity 0.3, FN deposition inh 4.1, Env fusion inh 90.9* and PvdQ acylase -4.6.
For C[C@H]1CN([C@@H](C)CO)C(=O)c2cccc(NC(=O)c3nc4ccccc4s3)c2O[C@@H]1CN(C)C(=O)Nc1ccc(C(F)(F)F)cc1 the results were ERp5 block 26.6* and rRNA inh HTS -2.5.
COc1ccc(NC(=O)N(C)C[C@H]2Oc3c(NC(=O)Nc4ccc(C(F)(F)F)cc4)cccc3C(=O)N([C@@H](C)CO)C[C@H]2C)cc1 was read as rRNA inh HTS 3.2 and Env fusion inh 4.3[16.7 µM].
CCc1ccc(S(=O)(=O)Nc2cc(SCC(=O)O)c(O)c3ccccc23)cc1 was read as PDI turbidity -4.4, ERp5 block 0.3, FN deposition inh 8.3, rRNA inh HTS -10.6, Env fusion inh 9.0 and PvdQ acylase 13.1.
For C[C@H](CO)N1C[C@H](C)[C@H](CN(C)C(=O)NC2CCCCC2)OCCCC[C@H](C)Oc2ccc(NC(=O)Nc3ccc(F)cc3)cc2C1=O the results were ERp5 block 2.3, FN deposition inh -1.5, rRNA inh HTS -3.6 and Env fusion inh -70.1[16.7 µM].
For COC(=O)CNc1nc(C2CC2)nc2c1nnn2Cc1ccccc1Cl the results were PDI turbidity -3.6, Env fusion inh 13.6 and PvdQ acylase -12.1.
Cc1cccc(CN2CCN(C3CN(Cc4cn(Cc5cccc(Cl)c5)nn4)S(=O)(=O)C3)CC2)c1 (configuration not stated) was read as ERp5 block -0.4, FN deposition inh -4.1, rRNA inh HTS -35.8* and Env fusion inh -1.6.
Screening Cc1occc1C(=O)NCc1ccccc1 returned PDI turbidity -7.7 and PvdQ acylase -3.7.
For Cc1ccc(Cn2c(N)nc3ccccc32)cc1 the results were PDI turbidity 4.2, ERp5 block 6.3, FN deposition inh -8.2, rRNA inh HTS -21.4, Env fusion inh 59.2* and PvdQ acylase -9.2.
For O=C(NCC[C@H]1CC[C@@H](NS(=O)(=O)c2ccccc2)[C@H](CO)O1)c1cc(Cl)cc(Cl)c1 the results were ERp5 block 7.8, FN deposition inh 4.1, rRNA inh HTS -3.3 and Env fusion inh 1.9[16.7 µM].
CN(C)S(=O)(=O)Nc1cc(Cl)cc(Cl)c1 was read as PDI turbidity -6.3, ERp5 block 3.2, FN deposition inh -5.8, rRNA inh HTS -36.9*, Env fusion inh -17.4 and PvdQ acylase -17.6.
`CCCCC(=O)N1CCN(c2nc3ccc(Br)cc3s2)CC1` gave PDI turbidity -4.0, ERp5 block 4.0, FN deposition inh -16.3, rRNA inh HTS -19.6*, Env fusion inh -0.4 and PvdQ acylase -8.9.
`CN(C)CCCNC(=O)C[C@@H]1CC[C@H]2[C@H](COc3ccc(NC(=O)C4CCC4)cc3C(=O)N2C)O1` gave ERp5 block -1.0, FN deposition inh 0.5 and rRNA inh HTS 4.6.
Screening O=c1[nH]c2ccccc2cc1CN(Cc1cccnc1)S(=O)(=O)c1ccc([N+](=O)[O-])cc1 returned PDI turbidity -6.1, ERp5 block -1.5, FN deposition inh -3.0, rRNA inh HTS -20.8*, Env fusion inh 1.7 and PvdQ acylase -1.1.
Screening CN1c2ccc(-c3ccccc3)cc2[C@@H]2[C@@H](CCN2C(=O)CN2CCOCC2)[C@H]1CO returned ERp5 block -1.9, FN deposition inh -20.9 and rRNA inh HTS 6.5.
COc1cc2c(cc1OC)C(C)N(C(=O)c1sc(-c3cnccn3)nc1C)CC2 (configuration not stated) was read as ERp5 block 2.8, FN deposition inh 2.7, rRNA inh HTS -33.8* and Env fusion inh 9.3.
